Read-outs that look alike come from different tables or passages of the source. Starred links: 1 amine or outer side, 2 acyl side, 3 side chain; linkers in the order of their positions; H or OH if unused. Non-standard residues stand in square brackets, D forms with d. Residues, ends and D or L forms follow the SMILES beside them. No end group written: not given here. X2 = N6‑isopropyl‑N6‑phenethyl‑lysine, CC(C)N(CCCC[C@H](N[*:1])C(=O)[*:2])CCc1ccccc1; Lys(Et,iPr) = CCN(CCCC[C@H](N)C(=O)O)C(C)C; Me3 = trimethyl (on lysine, Kme3) Where only a bound is given, the exact number is not on record here.

The target of assay [1] is H3K36me3 peptide 31-40 (Homo sapiens) (UniProt P68431). The conditions noted are these: cited from earlier work.
In assay [2] the target is T1, PHF1 Tudor domain (Homo sapiens, UniProt O43189). The conditions noted are these: previously reported 10-mer peptide; cited from earlier work.
T1 sequence (O43189 25-87): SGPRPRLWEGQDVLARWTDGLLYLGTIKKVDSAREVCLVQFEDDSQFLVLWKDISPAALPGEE
In assay [3] the target is H3K36me3 15-residue peptide (Homo sapiens) (UniProt P68431). The following applies: cited from earlier work.
Another assay concerns the target PHF1 Tudor W41A (Homo sapiens, UniProt O43189, W41A). Briefly: ITC binding to PHF1 Tudor aromatic cage mutant W41A. The method, boiled down:
(§1)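 ITC at 25 °C in 25 mM Tris-HCl pH 7.5, 150 mM NaCl, 2 mM β-mercaptoethanol; typically 100 µM protein, 1 mM compound (10:1). 26 injections, 180 s apart, one-site fit. Fits reach Kd ~100 µM; weaker binding is reported >100 µM. Two independent runs, mean ± SD.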

Assay [4] addresses T1, PHF1 Tudor domain. Put plainly: ITC binding to PHF1 Tudor domain. The following applies: wildtype PHF1 Tudor domain.
In another assay the target is PHF1 Tudor Y47A (Homo sapiens, UniProt O43189, Y47A). Put plainly: ITC binding to PHF1 Tudor aromatic cage mutant Y47A. The method, boiled down: as §1
Sequence of PHF1 Tudor Y47A (O43189 25-87 Y47A): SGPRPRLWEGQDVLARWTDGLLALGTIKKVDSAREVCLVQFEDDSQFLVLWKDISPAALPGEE
A further assay addresses PHF1 Tudor F65A (Homo sapiens, UniProt O43189, F65A). Briefly: ITC binding to PHF1 Tudor aromatic cage mutant F65A. The method, boiled down:
as §1

The target of assay [5] is T2, PHF1 Tudor domain (residues 25-87), N-terminal His tag (UniProt O43189-1 25-87). Briefly: ITC. On the technique in general: ITC needs no label: the signal is the heat of the interaction.
T2 sequence (O43189 25-87): as the sequence (O43189 25-87) above
For assay [6], the target named is PHF1 Tudor domain (residues 25-87) Y47A, N-terminal His tag (UniProt O43189-1 25-87, Y47A). Briefly: ITC.
Sequence of PHF1 Tudor domain (residues 25-87) Y47A, N-terminal His tag (O43189 25-87 Y47A): as the sequence (O43189 25-87 Y47A) above
Assay [7] addresses PHF19 Tudor domain (residues 49-115), N-terminal His tag. Briefly: ITC.
The target of assay [8] is T2, PHF1 Tudor domain (residues 25-87), …. Put plainly: ITC. The source holds these as a separate data set.

Sequence of PHF1 Tudor W41A (O43189 25-87 W41A): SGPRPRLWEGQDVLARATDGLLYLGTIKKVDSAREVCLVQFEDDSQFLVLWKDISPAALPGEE
Sequence of PHF1 Tudor F65A (O43189 25-87 F65A): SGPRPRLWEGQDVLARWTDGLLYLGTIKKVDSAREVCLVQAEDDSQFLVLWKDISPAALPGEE

As for PHF1 Tudor (from UniProt O43189), the equilibrium dissociation constant (Kd) in [1] was 16 µM.
For “H3(31—40): previously reported 10-mer H3K36me3 peptide (ATGGVK(Me3)KPHR; UniProt P68431 32-41, looked up, fragment)”, the Kd in the assay with PHF1 Tudor domain [2] was 16 ± 4 µM.
As for PHF1 (from UniProt O43189), the dissociation constant (Kd) in assay [3] was 4 µM.
On to `CCN(CCCC[C@H](NC(=O)[C@@H](NC(=O)CNC(=O)CN)C(C)C)C(=O)N[C@@H](CCCCN)C(=O)N1CCC[C@H]1C(=O)N[C@@H](CC(C)C)C(=O)N[C@@H](CCCNC(=N)N)C(N)=O)C(C)C` [UNC7643, Amino(((S)-5-amino-4-((S)-2-((S)-1-((2S,5S,8S)-14-amino-2-(4-aminobutyl)-5-(4-(ethyl(isopropyl)amino)butyl)-8-isopropyl-4,7,10,13-tetraoxo-3,6,9,12-tetraazatetradecanoyl)pyrrolidine-2-carboxamido)-4-methylpentanamido)-5-oxopentyl)amino)methaniminium] (H-GGV[Lys(Et,iPr)]KPLR-NH2), for which the “binding to mutant (in words)” value on PHF1 Tudor W41A, on PHF1 Tudor Y47A and at PHF1 Tudor F65A was “failed to bind” each time. Further, the “fold less potent than UNC6641” value at PHF1 Tudor domain [4] is “about 10 fold”.

B1: H3K36me3 peptide H3(33-40), GGVKme3KPHR (peptide)
peptide: GGVK(Me3)KPHR-NH2
In turn, B1 showed a Kd in assay [5] of 22.3 µM.

B2: UNC6641 (peptide)
peptide: GGV[X2]KPLR-NH2
Turning to B2, the figures for the equilibrium dissociation constant (Kd) in assay [6] and in assay [7] were more than 100 µM and 2.1 µM, respectively.

B3: H3K36me3 peptide H3(33-39) G33V, VGVKme3KPH (peptide)
peptide: VGVK(Me3)KPH-NH2
Turning to B3, in assay [5], the dissociation constant (Kd) stood at 48 µM.

B4: H3K36me3 peptide H3(33-39), GGVKme3KPH (peptide)
peptide: GGVK(Me3)KPH-NH2
Turning to B4, in [5], the equilibrium dissociation constant (Kd) amounted to 52 µM.

B5: UNC6640 (peptide)
peptide: GGV[N6‑ethyl‑N6‑(1-(furan-2-yl)ethyl)‑lysine]KPLR-NH2
In [8], B5 gave a dissociation constant Kd of 17.9 µM.

B6: UNC7643 (peptide)
peptide: GGV[N6‑ethyl‑N6‑isopropyl‑lysine]KPLR-NH2
For the molecule B6, the values for the Kd in [6] and in assay [8] were more than 100 µM and 10.1 µM, respectively.

A word on the Kd: it is the concentration at which binding is half-saturated.

Values taken from article PMC8225578 (Journal of medicinal chemistry, 2021).
